Screens as filed in PubChem BioAssay.
Rows were chosen to be rich in hits. Some 2.6% of all compounds tested hit in one or more screens of this group.
STEP block = blocks human striatal-enriched tyrosine phosphatase; P54829; inhibition, % at 20 µM; 0.25% of 360,000 active; recombinant STEP, OMFP fluorogenic substrate, fluorescence;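 active means inhibition at 20 µM, scaled per plate between control wells, above about 37%, limit read from the data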;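 further: 0% = DMSO with enzyme and substrate and 100% = substrate only without enzyme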
Target sequence (P54829 whole entry, looked up): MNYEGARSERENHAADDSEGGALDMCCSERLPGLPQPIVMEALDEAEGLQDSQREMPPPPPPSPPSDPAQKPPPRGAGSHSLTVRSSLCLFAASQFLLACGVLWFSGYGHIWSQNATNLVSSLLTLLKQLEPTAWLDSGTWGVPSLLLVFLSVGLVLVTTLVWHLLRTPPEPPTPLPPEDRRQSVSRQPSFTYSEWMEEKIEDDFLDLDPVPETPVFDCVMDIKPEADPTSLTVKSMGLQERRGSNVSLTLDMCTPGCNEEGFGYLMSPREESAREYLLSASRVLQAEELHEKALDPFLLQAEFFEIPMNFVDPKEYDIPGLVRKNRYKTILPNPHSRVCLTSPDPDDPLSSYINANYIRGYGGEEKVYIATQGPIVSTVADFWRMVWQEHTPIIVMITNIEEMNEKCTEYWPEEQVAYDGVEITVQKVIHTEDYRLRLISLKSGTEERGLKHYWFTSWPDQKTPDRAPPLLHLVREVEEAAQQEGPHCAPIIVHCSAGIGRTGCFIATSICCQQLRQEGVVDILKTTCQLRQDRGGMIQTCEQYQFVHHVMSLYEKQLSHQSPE
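medium = Bis-Tris buffer pH 6.0, 2.5 mM DTT, 0.005% Tween 20 | test system = STEP (striatal-enriched tyrosine phosphatase) enzyme, cell-free | measure = normalized % inhibition | compound dosing = 20 µM, 1% DMSO | also added = 25 µM OMFP | schedule = reaction 20 min, ambient temperature | measured by = fluorescence read at 480 nm ex / 540 nm em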
NadD inh = inhibitors of Staphylococcus aureus NadD | purified NadD enzyme, colorimetric absorbance read-out | inhibition, % at 20 µM | 0.78% of 360,000 active | AID 602399; in the data active means inhibition above about 26%
rCAG RNA binder = binds r(CAG) RNA repeats; r(CAG) RNA repeat, TO-PRO-1 dye displacement fluorescence; inhibition, % at 3 µM; 1.3% of 370,000 active; AID 651821;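 active means inhibition above the plate cutoff, the mean of all test compounds on that plate plus 3 SD, cut at about 35% in these data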;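 further: 0% = DMSO alone and 100% = 100 µM mitoxantrone as full dye displacement; higher means more dye released from RNA so lower well fluorescence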
LMPTP block = blocks human LMPTP phosphatase | inhibition, % at 20 µM | 0.22% of 360,000 active | P24666 | recombinant LMPTP-A, OMFP fluorogenic substrate, fluorescence intensity;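 active means compounds that cut the enzyme signal by at least half of the control window in the single-dose screen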;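 further: plate controls were DMSO wells with enzyme plus substrate for no effect and substrate without enzyme for full effect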
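test system = LMPTP-A | amount = 0.625 nM LMPTP-A final | reagent = fluorogenic phosphatase substrate OMFP at 400 µM final | incubation = 50 min at room temperature | benchmarks = no-enzyme low control, uninhibited high control | medium = Bis-Tris pH 6.0, DTT, detergent | signal = fluorescence intensity of OMFP turnover product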
Scp1 inh = inhibitors of human Scp-1 phosphatase; Q9GZU7; Recombinant Scp1, phosphopeptide, malachite green phosphate absorbance; inhibition, % at 20 µM; 0.88% of 340,000 active;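 active means inhibition above about 50% at 20 µM, limit read from the data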;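 further: plate controls were DMSO wells with enzyme for no effect and wells lacking enzyme for full effect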
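assay system = SCP-1 phosphatase catalytic domain, residues 76-261 | buffer or medium = 50 mM Tris acetate pH 5.5, 0.005% Tween-20, 10 mM MgCl2 | incubation = enzyme reaction 45 min at room temperature, colour 5 min, stabilisation 30 min | signal = Phosphate-binding colour reagent, absorbance read at 630 nm | measure = % inhibition at 20 µM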
Scp-1 conf = Scp-1 (human) inhibition, single-dose confirmed; 61% of 2,500 active; inhibition, % at 20 µM; shares compounds with Scp1 inh; recombinant SCP-1 catalytic domain, phosphate release, malachite green absorbance;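 further: plate controls were DMSO with enzyme for no effect and buffer wells lacking enzyme for full effect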
MG interference = colorimetric interference in Scp-1 counter-screen. shares compounds with Scp1 inh. apparent inhibition (interference), % at 20 µM. AID 540313. 2,500 tested, under 10 active. Colorimetric interference counterscreen, malachite green absorbance 630 nm;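 further: compounds added after enzyme reaction finished so only phosphate colour detection is probed; plate controls were DMSO wells with completed Scp-1 reaction for no effect and substrate wells lacking enzyme for full effect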
Scp-1 Tm shift = validation of human Scp-1 inhibitors by thermal shift binding; shares compounds with Scp1 inh; Recombinant SCP1, Sypro Orange thermal shift Tm; thermal shift relative to vanadate control, % at 40 µM; 25% of 1,500 active; AID 540329;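 active means substances whose mean melting-temperature shift, as a percentage of the reference inhibitor's shift, reaches about 5.3%, limit read from the data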;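 further: 0% = Tm of DMSO wells and 100% = Tm with sodium orthovanadate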
* = called active by the depositor; x = no result given.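 How the source made its calls, unless noted: active means inhibition of at least 30% at 20 µM; inactive means the rest.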

SMILES	STEP block	NadD inh	rCAG RNA binder	LMPTP block	Scp1 inh	Scp-1 conf	MG interference	Scp-1 Tm shift
O=C(Nc1ccc(O)c(-c2nc3ccccc3s2)c1)c1cc(=O)c2ccccc2o1	38	13	3	52*	80*	68*	-14	2
Cc1cc2ccccn2c1C(=O)c1ccc(N/N=C/c2ccc(C(=O)O)cc2)c([N+](=O)[O-])c1	99*	21	7	8	114*	70*	-19	6.4*
O=c1c2cc(-c3ccccc3)sc2nc2n1N=C(c1ccccc1)CS2	6	20	2	42	108*	59*	-25	1
O=C(CC1C[C@H](C(=O)N2CCCCC2)[C@@]2(CCc3ccccc3)c3[nH]c4ccccc4c3CCN2C1=O)NCc1ccco1 (stereo partly drawn)	2	16	2	3	-4	x	x	x
CC(C)C[C@@H]1COc2cccc(N3CCCC3)c2S(=O)(=O)N1C	x	x	-2	x	x	x	x	x
N#Cc1c(SCC(=O)Nc2cccc(F)c2)sc2c(O)cc(=O)[nH]c12	12	10	61*	26	58*	60*	-10	7.7*
COc1ccc(Cl)cc1S(=O)(=O)NCc1cccnc1	1	-2	2	0	60*	-17	-14	x
COCc1c(C(=O)N2CCN(Cc3c(F)cccc3Cl)CC2)oc2ccccc12	2	-5	-4	2	53*	-8	-10	x
O=C(OC12CCCN(C1)/C(=C/c1ccccc1)C2)c1ccc(Cl)cc1 (stereo not drawn)	x	x	3	x	x	x	x	x
Cc1ccccc1NC(=O)Cn1c(O)c(N=NC(=O)c2ccccc2O)c2ccccc21	48*	26	3	46	94*	77*	-13	-3
Nn1c(SCC(=O)Nc2ccc3c(c2)OCCO3)nnc1C(F)(F)F	0	1	4	-4	100*	10	0	x
COc1cc(Br)cc2cc(C(=O)N3CCN(C(=O)c4ccco4)CC3)c(=O)oc12	3	3	0	8	56*	-7	-13	x
CC1C=CC=CC=CC=CC=CC=CC=CC(OC2OC(C)C(O)C(N)C2O)CC2OC(O)(CC(O)CC(O)C(O)CCC(O)CC(O)CC(=O)OC(C)C(C)C1O)CC(O)C2C(=O)O (stereo not drawn)	2	-1	x	2	89*	65*	-14	-9
Cc1cc(C(=O)N/N=C/c2ccc(-c3ccccc3Cl)o2)n[nH]1	10	3	7	16	60*	58*	-17	-8
Cc1cccc(NC(=O)CNC(=O)CCc2nc3sc4c(c3c(=O)[nH]2)CCCC4)c1C	12	9	22	36	73*	75*	-15	13*
COC(=O)c1cc2c(c3c4cc(F)ccc4n(S(=O)(=O)c4ccccc4)c13)C(=O)N(Cc1ccc(N(C)C)cc1)C2	x	x	12	x	x	x	x	x
O=C(COC(=O)c1cncc(Br)c1)Nc1nnc(-c2ccccc2)o1	2	0	14	7	60*	71*	-12	6.1*
COc1ccc(CCNC(=O)c2ccc3c(=O)n(Cc4ccco4)c(=S)[nH]c3c2)cc1OC	4	23	3	4	58*	-14	-17	x
COc1ccc(-c2cc(-c3n[nH]c(=S)n3-c3cccc4ccccc34)[nH]n2)cc1	2	26	29	2	-7	x	x	x
O=C(CCc1ccccc1)N[C@H]1[C@H](O)CCC[C@]12C(=O)N(Cc1ccccc1)c1ccccc12	x	x	2	x	x	x	x	x
CCCc1n(CC(O)COC2CCCCC2)c2ccccc2[n+]1C (stereo not drawn)	1	5	-2	-1	100*	77*	-7	-23
C[N+](C)(C)CC/C=C1/c2ccccc2CSc2ccccc21	2	13	-2	0	77*	82*	-13	-4
Cc1cccc(NC(=O)CSc2ncnc3nc[nH]c23)c1C	0	13	-1	0	13	x	x	x
COCc1nnc(NS(=O)(=O)c2ccc(NC(C)=O)cc2)s1	-2	1	-2	-1	-16	x	x	x
CC(C)=CCC/C(C)=C/CN1C(=O)N(c2ccc(F)cc2)[C@H]2C[C@@H](c3ccccc3)[C@@H](C)[C@@H](C(=O)N3CCOCC3)C[C@H]21	x	x	5	x	x	x	x	x
Cn1c(NC(=O)c2ccc(C(C)(C)C)cc2)cc(=O)n(C)c1=O	2	-3	4	1	-7	-21	-13	x
